Data on 23 molecules can be found in ChEMBL document CHEMBL4330115, “Discovery of a new class of valosine containing protein (VCP/P97) inhibitors for the treatment of non-small cell lung cancer” (Bioorg Med Chem, 2019).

Data set [1] deals with Transitional endoplasmic reticulum ATPase (Homo sapiens, UniProt P55072). Put plainly: Inhibition of human p97 using ATP as substrate after 60 mins by ADP-Glo assay.
The nature of data set [2]: AUC (0 to infinity) in Sprague-Dawley rat at 30 mg/kg, ig administered as single dose by LC-MS/MS analysis. It is filed as ADME, organism-based. Also noted: dose 30 mg/kg, route intragastric, time infinity. The conditions noted are these: in vivo, po. In short, it runs like this: (§1)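 Male Sprague-Dawley rats received a single dose, iv by tail vein at 5 mg/kg or orally (ig) at 30 mg/kg. Vehicle was a solution of 40% PEG400, 10% castor oil, 5% EtOH and 45% buffered saline. Orbital sinus blood (0.1 mL) was taken into heparinized tubes at 2, 5, 15 and 30 min and at 1, 2, 4, 8 and 24 h, then centrifuged for plasma.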

The nature of data set [3]: Tmax in Sprague-Dawley rat at 5 mg/kg, iv administered as single dose by LC-MS/MS analysis. It is filed as ADME, organism-based. The conditions noted are these: in vivo. An outline of the steps:
as §1

Data set [4] in a line: Tmax in Sprague-Dawley rat at 30 mg/kg, ig administered as single dose by LC-MS/MS analysis. The conditions noted are these: in vivo, po. It is filed as ADME, organism-based. An outline of the steps:
as §1

Data set [5] is described as follows: AUC (0 to t) in Sprague-Dawley rat at 5 mg/kg, iv administered as single dose by LC-MS/MS analysis. Conditions: in vivo; call rule not given here. It is filed as ADME, organism-based. An outline of the steps:
as §1

The test system of the next data set is A549. Put plainly: Antiproliferative activity against human A549 cells after 72 hrs by CCK-8 assay. It is filed as functional, cell-based. The conditions noted are these: A549, 72 h. On the technique in general: Tetrazolium assays rely on reduction of a dye to a coloured formazan, in cell work by metabolically active cells.
Data set [6] can be described thus: AUC (0 to infinity) in Sprague-Dawley rat at 5 mg/kg, iv administered as single dose by LC-MS/MS analysis. Conditions: in vivo. Also on record: dose 5 mg/kg, route intravenous, time infinity. It is filed as ADME, organism-based. In short, it runs like this: as §1
Data set [7] can be described thus: Half life in human liver microsomes at 1 uM after 60 mins by LC-MS analysis. It is filed as ADME, Microsome. (Liver microsomes are vesicles of endoplasmic reticulum, rich in cytochrome P450 enzymes.)
Data set [8] in a line: Intrinsic clearance in monkey liver microsomes at 1 uM after 60 mins by LC-MS analysis. The conditions noted are these: rhesus monkey, 1 h. It is filed as ADME, Macaca mulatta, Microsome.
Data set [9] is described as follows: Oral bioavailability in Sprague-Dawley rat at 30 mg/kg administered as single dose by LC-MS/MS analysis. It is filed as ADME, organism-based. Conditions: in vivo. In short, it runs like this: as §1
Data set [10] can be described thus: Intrinsic clearance in mouse liver microsomes at 1 uM after 60 mins by LC-MS analysis. Conditions: 1 h. It is filed as ADME, Microsome.
Data set [11] in a line: MRT in Sprague-Dawley rat at 5 mg/kg, iv administered as single dose by LC-MS/MS analysis. It is filed as ADME, organism-based. The conditions noted are these: in vivo. An outline of the steps:
as §1

Data set [12] is described as follows: MRT in Sprague-Dawley rat at 30 mg/kg, ig administered as single dose by LC-MS/MS analysis. Conditions: in vivo, po. It is filed as ADME, organism-based. In short, it runs like this:
as §1

A short description of data set [13]: Half life in Sprague-Dawley rat at 5 mg/kg, iv administered as single dose by LC-MS/MS analysis. It is filed as ADME, organism-based. The conditions noted are these: in vivo. In short, it runs like this: as §1
Data set [14] can be described thus: Intrinsic clearance in dog liver microsomes at 1 uM after 60 mins by LC-MS analysis. Conditions: 1 h. It is filed as ADME, Canis lupus familiaris, Microsome.
Data set [15] in a line: Half life in monkey liver microsomes at 1 uM after 60 mins by LC-MS analysis. It is filed as ADME, Macaca mulatta, Microsome. The conditions noted are these: rhesus monkey.
The nature of data set [16]: Half life in dog liver microsomes at 1 uM after 60 mins by LC-MS analysis. It is filed as ADME, Canis lupus familiaris, Microsome.
The nature of data set [17]: Intrinsic clearance in rat liver microsomes at 1 uM after 60 mins by LC-MS analysis. It is filed as ADME, Microsome. The conditions noted are these: 1 h.
A short description of data set [18]: AUC (0 to t) in Sprague-Dawley rat at 30 mg/kg, ig administered as single dose by LC-MS/MS analysis. The conditions noted are these: in vivo, po. It is filed as ADME, organism-based. In short, it runs like this:
as §1

Data set [19] in a line: Cmax in Sprague-Dawley rat at 30 mg/kg, ig administered as single dose by LC-MS/MS analysis. Conditions: in vivo, po. It is filed as ADME, organism-based. Also noted: dose 30 mg/kg, route intragastric. An outline of the steps: as §1
A short description of data set [20]: Half life in mouse liver microsomes at 1 uM after 60 mins by LC-MS analysis. It is filed as ADME, Microsome.
A short description of data set [21]: Half life in rat liver microsomes at 1 uM after 60 mins by LC-MS analysis. It is filed as ADME, Microsome.
Data set [22] is described as follows: Half life in Sprague-Dawley rat at 30 mg/kg, ig administered as single dose by LC-MS/MS analysis. It is filed as ADME, organism-based. Conditions: in vivo, po. An outline of the steps: as §1
The nature of data set [23]: Cmax in Sprague-Dawley rat at 5 mg/kg, iv administered as single dose by LC-MS/MS analysis. It is filed as ADME, organism-based. Also on record: dose 5 mg/kg, route intravenous. Conditions: in vivo. In short, it runs like this: as §1
A short description of data set [24]: Intrinsic clearance in human liver microsomes at 1 uM after 60 mins by LC-MS analysis. It is filed as ADME, Microsome. The conditions noted are these: 1 h.

Transitional endoplasmic reticulum ATPase, sequence (P55072 whole entry): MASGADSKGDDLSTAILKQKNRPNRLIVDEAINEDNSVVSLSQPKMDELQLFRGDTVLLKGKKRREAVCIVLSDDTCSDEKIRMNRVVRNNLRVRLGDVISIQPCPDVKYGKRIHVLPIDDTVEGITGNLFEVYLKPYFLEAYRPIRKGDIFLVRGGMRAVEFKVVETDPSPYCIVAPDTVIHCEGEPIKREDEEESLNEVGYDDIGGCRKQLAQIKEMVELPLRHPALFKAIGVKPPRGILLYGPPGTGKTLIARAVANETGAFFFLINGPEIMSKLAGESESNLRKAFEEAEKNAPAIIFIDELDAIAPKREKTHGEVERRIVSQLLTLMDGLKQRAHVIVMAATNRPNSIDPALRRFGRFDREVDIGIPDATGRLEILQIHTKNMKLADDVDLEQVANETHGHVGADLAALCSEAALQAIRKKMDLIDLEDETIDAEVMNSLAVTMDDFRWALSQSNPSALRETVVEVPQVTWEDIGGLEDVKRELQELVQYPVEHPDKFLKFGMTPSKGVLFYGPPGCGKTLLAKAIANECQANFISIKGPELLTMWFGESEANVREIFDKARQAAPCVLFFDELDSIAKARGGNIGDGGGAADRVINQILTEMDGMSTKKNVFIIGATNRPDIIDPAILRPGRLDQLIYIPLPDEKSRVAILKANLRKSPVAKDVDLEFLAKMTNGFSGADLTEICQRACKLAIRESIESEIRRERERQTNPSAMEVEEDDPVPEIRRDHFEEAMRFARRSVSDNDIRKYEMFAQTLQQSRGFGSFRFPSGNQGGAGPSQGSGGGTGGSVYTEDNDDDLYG

As to `Cc1cc2c(NC(=O)CN3CCCC3)cccc2n1-c1nc2c(c(NCc3ccccc3)n1)COCC2`, in data set [1] (read-out: IC50), the IC50 is 449 nM.

`Cc1cc2c(NS(=O)(=O)c3ccccc3)cccc2n1-c1nc2c(c(NCc3ccccc3)n1)COCC2`: the IC50 in [1] (read-out: IC50) amounted to 135 nM.

As for `C=CC(=O)Nc1cccc2c1cc(C)n2-c1nc2c(c(NCc3cccc4ccccc34)n1)COCC2`, the IC50 result in data set [1] was “Not Active”.

Take `Cc1cc2c(NC(=O)CCl)cccc2n1-c1nc2c(c(NCc3ccccc3)n1)COCC2`: the 50% inhibitory concentration (IC50) in data set [1] (read-out: IC50) was found to be 308 nM.

For the molecule `CC(=O)Nc1cccc2c1cc(C)n2-c1nc2c(c(NCc3ccccc3)n1)COCC2`, the IC50 in data set [1] (read-out: IC50) is 129 nM.

`C=CC(=O)Nc1cccc2c1cc(C)n2-c1nc2c(c(NCc3ccncc3)n1)COCC2`: the concentration for half-maximal inhibition (IC50) in [1] (read-out: IC50) was 5100 nM.

Regarding `Cc1cc2c(NS(C)(=O)=O)cccc2n1-c1nc2c(c(NCc3ccccc3)n1)COCC2`, the values for the AUC(0-inf) in [2] and in data set [6] were 2560 ng·h/mL and 7420 ng·h/mL, respectively. Besides, the Tmax in data set [3] was 3 min; in data set [4], 160 min. Moreover, the figures for the AUC(0-t) in [5] and in data set [18] were 6950 ng·h/mL and 1770 ng·h/mL, respectively. The IC50 in the data set on A549 was found to be 1600 nM; in data set [1] (read-out: IC50), 36.4 nM. In addition, the half-life at 1 µM in data set [7] stood at 42.3 min; in data set [15], 12.3 min; in [16], 36.3 min; in data set [20] it was 47.8 min; in data set [21], 16.8 min. The CLint in data set [8] came to 152 mL/min/kg; in data set [10] it was 114 mL/min/kg; in data set [14], 55 mL/min/kg; in data set [17], 149 mL/min/kg; in [24], 29.5 mL/min/kg. The bioavailability in data set [9] stood at 4.2%. The values for the MRT in [11] and in [12] were 271 min and 425 min, respectively. Besides, the half-life was 218 min in data set [13] and 274 min in data set [22]. The Cmax in data set [19] is 191 ng/mL; in data set [23], 3380 ng/mL.

`Cc1cc2c(C(N)=O)cccc2n1-c1nc2c(c(NCC3CC3)n1)COCC2`: in data set [1], the IC50 result is recorded as “Not Active”.

Take `Cc1cc2c(NC(=O)/C=C/c3ccccc3)cccc2n1-c1nc2c(c(NCc3ccccc3)n1)COCC2`: the IC50 in [1] (read-out: IC50) was 447 nM.

Take `Cc1cc2c(NS(=O)(=O)C(F)(F)F)cccc2n1-c1nc2c(c(NCc3ccccc3)n1)COCC2`: the concentration for half-maximal inhibition (IC50) in data set [1] (read-out: IC50) is 101 nM.

As for `Cc1cc2c(C(N)=O)cccc2n1-c1nccc(NCc2ccccc2)n1`, the IC50 in data set [1] (read-out: IC50) is 161 nM.

For the molecule `C=CC(=O)Nc1cccc2c1cc(C)n2-c1nc2c(c(NCc3ccccc3)n1)COCC2`, the IC50 was 4600 nM in the data set with A549 and 58.3 nM in data set [1] (read-out: IC50).

Take `Cc1cc2c(C(N)=O)cccc2n1-c1nc2c(c(NCCN3CCOCC3)n1)COCC2`: the IC50 result in data set [1] was “Not Active”.

On to `Cc1cc2c(C(N)=S)cccc2n1-c1nc2c(c(NCc3ccccc3)n1)COCC2`, for which, in [1] (read-out: IC50), the IC50 amounted to 193 nM.

Regarding `NC(=O)c1cccc(Nc2nc3c(c(NCc4ccccc4)n2)COCC3)c1`, the IC50 entry in [1] is reported as “Not Active”.

`Cc1cc2c(C(N)=O)cccc2n1-c1nc2c(c(NCc3ccncc3)n1)COCC2`: the IC50 entry in data set [1] was “Not Active”.

For `CC(=O)Nc1cccc2c1ccn2-c1nc2c(c(NCc3ccccc3)n1)COCC2`, the IC50 in data set [1] (read-out: IC50) was found to be 922 nM.

With `Cc1cc2c(NS(=O)(=O)C3CC3)cccc2n1-c1nc2c(c(NCc3ccccc3)n1)COCC2`, the IC50 with A549 is 2100 nM; in data set [1] (read-out: IC50), 34.6 nM.

Consider `Cc1cc2c(NC(=O)/C=C/CN(C)C)cccc2n1-c1nc2c(c(NCc3ccccc3)n1)COCC2`, for which the IC50 in data set [1] (read-out: IC50) worked out at 387 nM.

For the molecule `Cc1cc2c(C(N)=O)cccc2n1-c1nc2c(c(NCc3ccccc3)n1)COCC2` [CB-5083], the half-life at 1 µM in data set [7] came to 25.8 min; in [15] it was 14.7 min; in data set [16] it was 36.5 min; in data set [20], 141 min; in data set [21] it was 17 min. In addition, the CLint in [8] stood at 127 mL/min/kg; in [10], 38.6 mL/min/kg; in [14], 54.7 mL/min/kg; in data set [17], 146 mL/min/kg; in [24] it was 48.4 mL/min/kg.

Turning to `Cc1cc2c(C(N)=O)cccc2n1-c1nc2c(c(NCc3ccccc3)n1)CCCCC2`, the IC50 worked out at 2600 nM in the data set on A549 and 82.8 nM in data set [1] (read-out: IC50).

Take `C=CC(=O)Nc1cccc2c1cc(C)n2-c1nc2c(c(NCC3CC3)n1)COCC2`: the IC50 entry in data set [1] is listed as “Not Active”.

As for `Cc1cc2c(C(N)=O)cccc2n1-c1nc2c(c(NCc3ccccc3)n1)CCCCCC2`, in data set [1] (read-out: IC50), the IC50 is 120 nM.

One may read the IC50 as the concentration at which inhibition is half-maximal. As a reminder, the AUC(0-inf) is the area under the concentration-time curve extrapolated to infinity. As usually defined, the Tmax is the time at which the peak concentration occurs. Usually AUC(0-t) stands for the area under the concentration-time curve up to a stated or last time point. In general, half-life refers to how long it takes for the measured level to halve. A word on the bioavailability: it is dose-corrected exposure relative to a reference, in per cent. Usually MRT stands for a mean duration of stay, worked out from the concentration-time curve. Usually Cmax stands for the maximum level reached in the sampled fluid or tissue.
